Assay results published in ChEMBL document CHEMBL4706580, “4-Amino-1,2,4-triazole-3-thione-derived Schiff bases as metallo-β-lactamase inhibitors” (Eur J Med Chem, 2020).
The source made the active and inactive calls. The calls are words filed in the database; no cut-off is given here.

How the values were obtained:
[1] = Inhibition of beta-lactamase VIM-2 (unknown origin) expressed in Escherichia coli LZ2310 assessed as potentiation of cefoxitin antibacterial activity by measuring cefoxitin induced diameter of inhibition zone at 40 uM incubated for 18 hrs by disk diffusion method (reference value: 14 mm)
Procedure, shortened: (§1)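 Efflux-deficient E. coli LZ2310 (NorE, MdfA, AcrA knocked out) carrying pLB-II with the cloned MBL gene. Mueller-Hinton, CLSI disk diffusion; antibiotic disks (30 µg cefoxitin for VIM-2, 10 µg ampicillin for VIM-4, 30 µg ceftazidime for NDM-1/IMP-1) loaded with inhibitor in DMSO (≤15 µL). Zone diameter after 18 h, 35 ± 1 °C; DMSO and 220 µg EDTA controls. Triplicate.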

[2] = Inhibition of beta-lactamase VIM-4 (unknown origin) expressed in Escherichia coli LZ2310 assessed as potentiation of ampicillin antibacterial activity by measuring ampicillin induced diameter of inhibition zone at 40 uM incubated for 18 hrs by disk diffusion method (reference value: 6 mm); procedure, shortened: as §1
[3] = Inhibition of beta-lactamase VIM4 (unknown origin) expressed in Escherichia coli BL21(DE3) using imipenem as substrate by measuring substrate hydrolysis by spectrophotometric analysis
Procedure, shortened: (§2)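 Purified enzyme (overproduced in E. coli BL21(DE3), pET-9a; ion-exchange and gel filtration), 1-70 nM final. Reporter substrate 150 μM imipenem, read at 300 nm, 30 °C, 50 mM HEPES pH 7.5. Single-point screen at 100 or 200 μM; Ki from v0/vi vs [I] (0.5–1,000 μM final) assuming competitive inhibition, or Dixon plot. Triplicate.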

[4] = target: Hydroxyacylglutathione hydrolase (Homo sapiens); test: Inhibition of human Glyoxalase II expressed in Escherichia coli BL21 (DE3)
[5] = Inhibition of beta-lactamase L1 (unknown origin) expressed in Escherichia coli BL21(DE3) using nitrocefin as substrate by measuring substrate hydrolysis preincubated for 30 mins by spectrophotometric analysis
Procedure, shortened: (§3)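 Enzyme 0.2–0.8 nM in 25 mM HEPES pH 7.5 with 50 μM ZnCl2 final, pre-incubated 30 min at 21 °C with inhibitor (100 μM screen). Nitrocefin 100 μM final, read at 482 nm, 30 °C. Residual activity vs three uninhibited samples; Ki (1–100 μM inhibitor) from Hanes linearization, competitive model. Triplicate.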

[6] = Inhibition of beta-lactamase VIM2 (unknown origin) expressed in Escherichia coli BL21(DE3) using imipenem as substrate by measuring substrate hydrolysis by spectrophotometric analysis; procedure, shortened: as §2
[7] = Inhibition of beta-lactamase CphA (unknown origin) expressed in Escherichia coli BL21(DE3) using imipenem as substrate by measuring substrate hydrolysis by spectrophotometric analysis
Procedure, shortened: (§4)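 Enzyme 0.2–0.8 nM in 15 mM cacodylate pH 6.5, no added zinc, pre-incubated 30 min at 21 °C with inhibitor (100 μM screen). Imipenem substrate added from 10 mM stock; hydrolysis at 300 nm, 30 °C. Residual activity vs three uninhibited samples; Ki (1–100 μM inhibitor) by Hanes linearization, competitive model. Triplicate.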

[8] = Inhibition of beta-lactamase NDM1 (unknown origin) expressed in Escherichia coli BL21(DE3) using cefotaxime/nitrocefin as substrate by measuring substrate hydrolysis at 100 uM by spectrophotometric analysis
[9] = Inhibition of beta-lactamase NDM1 (unknown origin) expressed in Escherichia coli BL21(DE3) using cefotaxime/nitrocefin as substrate by measuring substrate hydrolysis at 200 uM by spectrophotometric analysis
[10] = Binding affinity to beta-lactamase VIM-2 expressed in Escherichia coli BL21(DE3) assessed as change in enthalpy at 25 degC by isothermal titration calorimetry
Procedure, shortened: (§5)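 VIM-2 (19 μM) in 10 mM HEPES-NaOH, 0.15 M NaCl, 50 μM ZnSO4, pH 7.5, DMSO matched to ligand (1-2% final). One 0.5 μl then 19 × 2 μl injections of compound (200-400 μM), 150 s apart, 25 °C. Buffer dilution heats subtracted; nonlinear least-squares fit for n, Ka, ΔH; compound concentration adjusted in fitting so n ≈ 1.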

[11] = Inhibition of beta-lactamase IMP-1 (unknown origin) expressed in Escherichia coli BL21(DE3) using imipenem as substrate by measuring substrate hydrolysis at 100 uM by spectrophotometric analysis; procedure, shortened: as §2
[12] = Binding affinity to beta-lactamase VIM-2 expressed in Escherichia coli BL21(DE3) assessed as association constant at 25 degC by isothermal titration calorimetry; procedure, shortened: as §5
[13] = Binding affinity to beta-lactamase VIM-2 expressed in Escherichia coli BL21(DE3) assessed as change in entropy at 25 degC by isothermal titration calorimetry; procedure, shortened: as §5
[14] = Inhibition of beta-lactamase NDM1 (unknown origin) expressed in Escherichia coli BL21(DE3) using cefotaxime/nitrocefin as substrate by measuring substrate hydrolysis by spectrophotometric analysis
Procedure, shortened: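 His-tagged enzyme from E. coli BL21(DE3) pET-15b, affinity-purified, 1-70 nM final. Reporter substrate 120 μM cefotaxime (260 nm) or 100 μM nitrocefin (482 nm), 30 °C, 50 mM HEPES pH 7.5. Inhibitor 0.5–1,000 μM final; competitive Ki from v0/vi vs [I] slope or Dixon plot. Triplicate.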

[15] = Binding affinity to beta-lactamase VIM-2 expressed in Escherichia coli BL21(DE3) assessed as Gibbs free energy at 25 degC by isothermal titration calorimetry; procedure, shortened: as §5
[16] = Binding affinity to beta-lactamase VIM-2 expressed in Escherichia coli BL21(DE3) assessed as dissociation constant at 25 degC by isothermal titration calorimetry; procedure, shortened: as §5
[17] = Inhibition of beta-lactamase CphA (unknown origin) expressed in Escherichia coli BL21(DE3) using imipenem as substrate by measuring substrate hydrolysis at 200 uM by spectrophotometric analysis
[18] = Inhibition of beta-lactamase L1 (unknown origin) expressed in Escherichia coli BL21(DE3) using nitrocefin as substrate by measuring substrate hydrolysis at 100 uM preincubated for 30 mins by spectrophotometric analysis; procedure, shortened: as §3
[19] = Inhibition of beta-lactamase CphA (unknown origin) expressed in Escherichia coli BL21(DE3) using imipenem as substrate by measuring substrate hydrolysis at 100 uM by spectrophotometric analysis; procedure, shortened: as §4
[20] = Inhibition of beta-lactamase VIM4 (unknown origin) expressed in Escherichia coli BL21(DE3) using imipenem as substrate by measuring substrate hydrolysis at 100 uM by spectrophotometric analysis; procedure, shortened: as §2
[21] = Inhibition of beta-lactamase NDM-1 (unknown origin) expressed in Escherichia coli LZ2310 assessed as potentiation of ceftazidime antibacterial activity by measuring ceftazidime induced diameter of inhibition zone at 40 uM incubated for 18 hrs by disk diffusion method (reference value: 15 mm); procedure, shortened: as §1
[22] = Inhibition of beta-lactamase VIM4 (unknown origin) expressed in Escherichia coli BL21(DE3) using imipenem as substrate by measuring substrate hydrolysis at 200 uM by spectrophotometric analysis; procedure, shortened: as §2
[23] = Inhibition of beta-lactamase VIM2 (unknown origin) expressed in Escherichia coli BL21(DE3) using imipenem as substrate by measuring substrate hydrolysis at 200 uM by spectrophotometric analysis; procedure, shortened: as §2
[24] = Inhibition of beta-lactamase L1 (unknown origin) expressed in Escherichia coli BL21(DE3) using nitrocefin as substrate by measuring substrate hydrolysis at 200 uM preincubated for 30 mins by spectrophotometric analysis
[25] = Inhibition of beta-lactamase VIM2 (unknown origin) expressed in Escherichia coli BL21(DE3) using imipenem as substrate by measuring substrate hydrolysis at 100 uM by spectrophotometric analysis; procedure, shortened: as §2
[26] = Inhibition of beta-lactamase IMP-1 (unknown origin) expressed in Escherichia coli BL21(DE3) using imipenem as substrate by measuring substrate hydrolysis by spectrophotometric analysis; procedure, shortened: as §2
[27] = Inhibition of beta-lactamase IMP-1 (unknown origin) expressed in Escherichia coli LZ2310 assessed as potentiation of ceftazidime antibacterial activity by measuring ceftazidime induced diameter of inhibition zone at 40 uM incubated for 18 hrs by disk diffusion method (reference value: 9 mm); procedure, shortened: as §1
[28] = Inhibition of beta-lactamase IMP-1 (unknown origin) expressed in Escherichia coli BL21(DE3) using imipenem as substrate by measuring substrate hydrolysis at 200 uM by spectrophotometric analysis; procedure, shortened: as §2

Compound | inhibition zone (IZ) [1] [mm] | inhibition zone (IZ) [2] [mm] | inhibition [8] | inhibition [9] | deltaH [10] [kcal/mol] | inhibition [11] | Ka [12] | -TdeltaS [13] [kcal/mol] | deltaG [15] [kcal/mol] | inhibition [17] | inhibition [18] | inhibition [19] | inhibition [20] | inhibition [23] | inhibition [25] | Ki [3] [µM] | Ki [5] [µM] | Ki [6] [µM] | Ki [7] [µM] | Kd [16] [µM] | also measured
O=C(O)c1ccccc1/C=N/n1c(-c2cc(Cl)cc(Cl)c2)n[nH]c1=S | 14 | 6 | – | – | -3.1 | 53% | 1.2 10^6/M | 4.3 | -8.2 | – | – | – | – | – | – | 0.8 | 3 | 3 | 4 | 0.863 | Ki [14]: 30 µM
S=c1[nH]nc(-c2ccccc2)n1/N=C/c1ccccc1 | – | – | inactive | inactive | – | 60% | – | – | – | inactive | inactive | inactive | inactive | inactive | inactive | – | – | – | – | – | inhibition [22]: inactive; inhibition [24]: inactive
S=c1[nH]nc(-c2cc(Cl)cc(Cl)c2)n1/N=C/c1ccc(OCc2ccccc2)cc1 | – | 6 | – | – | – | – | – | – | – | inactive | – | inactive | – | inactive | inactive | 0.6 | 18 | – | – | – | Ki [26]: 0.1 µM; inhibition zone (IZ) [27]: 9 mm
O=C(O)c1ccccc1/C=N/n1c(-c2ccccn2)n[nH]c1=S | – | – | – | 60% | – | inactive | – | – | – | inactive | inactive | inactive | 62% | inactive | inactive | – | – | – | – | – | inhibition [24]: inactive; inhibition [28]: inactive
Oc1ccc(/C=N/n2c(CC(c3ccccc3)c3ccccc3)n[nH]c2=S)c(O)c1 | – | – | – | – | – | 35% | – | – | – | inactive | 35% | inactive | inactive | – | – | – | – | – | – | – | inhibition [22]: inactive
Cc1ccccc1-c1n[nH]c(=S)n1/N=C/c1ccc(OCc2ccccc2)cc1 | – | 6 | inactive | inactive | – | – | – | – | – | – | – | – | – | inactive | inactive | 2.1 | 12 | – | 22 | – | Ki [26]: 0.3 µM; IC50 [4]: 5.9 µM; inhibition zone (IZ) [27]: 9 mm

More lines, main results first:

inhibition zone (IZ) [1] [mm] | inhibition zone (IZ) [2] [mm] | inhibition [8] | inhibition [9] | deltaH [10] [kcal/mol] | inhibition [11] | Ka [12] | -TdeltaS [13] [kcal/mol] | deltaG [15] [kcal/mol] | inhibition [17] | inhibition [18] | inhibition [19] | inhibition [20] | inhibition [23] | inhibition [25] | Compound | Ki [3] [µM] | Ki [5] [µM] | Ki [6] [µM] | Ki [7] [µM] | Kd [16] [µM] | also measured
14 | 6 | inactive | inactive | – | – | – | – | – | – | – | – | – | – | – | Cc1ccccc1-c1n[nH]c(=S)n1/N=C/c1ccc(O)cc1O | 0.4 | 31 | 7 | 62 | – | IC50 [4]: 19 µM
– | – | – | – | – | 67% | – | – | – | inactive | 54% | inactive | 63% | – | – | Oc1ccc(/C=N/n2c(-c3ccc(Cl)cc3)n[nH]c2=S)c(O)c1 | – | – | – | – | – | inhibition zone (IZ) [21]: 15 mm; Ki [14]: 3.1 µM
– | – | inactive | inactive | – | 41% | – | – | – | inactive | inactive | inactive | 38% | – | 62% | Cc1ccccc1-c1n[nH]c(=S)n1/N=C/c1ccccc1O | – | – | – | – | – | inhibition [24]: inactive
14 | 6 | – | – | -6.3 | inactive | 2.6 10^6/M | 2.4 | -8.7 | – | – | – | – | – | – | COc1ccc(O)c(-c2n[nH]c(=S)n2/N=C/c2ccccc2C(=O)O)c1 | 0.5 | 9 | 0.7 | 13 | 0.389 | inhibition [28]: inactive; Ki [14]: 27 µM
– | – | 45% | – | -10.4 | inactive | 3.1 10^6/M | -1.6 | -8.8 | – | inactive | – | – | – | – | Oc1ccc(/C=N/n2c(-c3cccc(Br)c3)n[nH]c2=S)c(O)c1 | 13 | – | 0.62 | – | 0.323 | inhibition [24]: inactive; inhibition [28]: inactive
14 | 6 | inactive | inactive | -9.6 | inactive | 3.4 10^6/M | -2.1 | -7.5 | – | 31% | – | – | – | – | Oc1ccc(/C=N/n2c(-c3ccccc3O)n[nH]c2=S)c(O)c1 | 0.5 | – | 2 | 6 | 2.98 | inhibition [28]: inactive
14 | 6 | – | – | -9.1 | 45% | 7.7 10^6/M | -1.1 | -8 | – | – | 39% | – | – | – | Cc1ccccc1-c1n[nH]c(=S)n1/N=C/c1ccc(O)c(C(=O)O)c1 | 1.4 | 13 | 2 | – | 1.3 | –
